Data as given in ChEMBL document CHEMBL1130113 (J Med Chem, 1997).
Where a SMILES comes first, the peptide text is derived from it. [ ]: non-standard residue; d: D form. Aib = CC(C)(N)C(=O)O

Legend:
[1] = molecular target: Delta-type opioid receptor (Rattus norvegicus, UniProt P33533); assay: Affinity was assessed using competitive binding assay labeled with [3H]DPDPE (6.3 nM) for Opioid receptor delta 1
Outline: (§1)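 Rat brain synaptosomal membranes, preincubated, in duplicate tubes. Buffer 50 mM HEPES pH 7.5, 5 mM MgCl2, glycerol, protease inhibitors. Equilibrium incubation 120 min at room temperature (22-23 °C). Labeled peptide displaced by 6-14 analogue concentrations spanning a 1000-fold range. Filtered on glass fiber and washed 3× with ice-cold buffer containing 0.01% BSA. Ki from IC50 by Cheng-Prusoff.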

[2] = molecular target: Mu-type opioid receptor (Rattus norvegicus, UniProt P33535); assay: Affinity was assessed using competitive binding assay labeled with [3H]- DAGO (1.28 nM) for Opioid receptor mu 1; outline: as §1
[3] = molecular target: Delta-type opioid receptor (Mus musculus, UniProt P32300); assay: Functional biological activity for Opioid receptor delta 1 was determined in vitro, on mouse vas deferens (MVD).; format: tissue-based
[4] = molecular target: Mu-type opioid receptor (Cavia porcellus, UniProt P97266); assay: Functional biological activity for mu opioid receptor was determined in vitro, on guinea pig ileum (GPI).; format: tissue-based
Outline: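 A 2-3 cm guinea pig ileum segment was held in a 20 mL organ bath with 70 µM hexamethonium bromide and 0.125 µM mepyramine maleate, gassed with 95% O2/5% CO2 at 36 °C. Transmural stimulation used 0.5 ms square-wave pulses at 0.1 Hz, at 1.5× maximal-twitch voltage (~30 V). Twitch inhibition was read from dose-response curves against dermorphin or morphine.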

[5] = IC50 ratio measured as the IC50 value of GPI to that of MVD.; format: functional
[6] = molecular target: Opioid receptors; mu & delta (Homo sapiens) (UniProt P41143+P35372); assay: Selectivity ratio measured as the Ki ratio of mu receptor th that of delta receptor; format: protein assay
Outline: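 Ratio of Ki values for mu and delta receptors. Both were measured in rat brain synaptosomal membranes in 50 mM HEPES pH 7.5 with 5 mM MgCl2, glycerol and protease inhibitors, for 120 min at 22-23 °C. Radioligand was displaced by 6-14 concentrations over a 1000-fold range. Bound ligand was collected by glass-fiber filtration, and Ki came from IC50 by Cheng-Prusoff.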

Delta-type opioid receptor (Mus musculus, UniProt P32300), sequence (P32300 whole entry): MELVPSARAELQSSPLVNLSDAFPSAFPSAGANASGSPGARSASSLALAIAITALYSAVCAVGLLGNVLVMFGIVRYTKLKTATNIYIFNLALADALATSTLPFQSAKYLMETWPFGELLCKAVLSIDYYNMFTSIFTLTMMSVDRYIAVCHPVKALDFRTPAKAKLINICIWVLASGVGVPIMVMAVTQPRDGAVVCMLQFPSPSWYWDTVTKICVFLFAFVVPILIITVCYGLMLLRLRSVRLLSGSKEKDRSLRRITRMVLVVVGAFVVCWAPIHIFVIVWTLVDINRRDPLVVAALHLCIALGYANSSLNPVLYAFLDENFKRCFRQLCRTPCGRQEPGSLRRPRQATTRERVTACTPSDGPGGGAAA
Mu-type opioid receptor (Rattus norvegicus, UniProt P33535), sequence (P33535 whole entry): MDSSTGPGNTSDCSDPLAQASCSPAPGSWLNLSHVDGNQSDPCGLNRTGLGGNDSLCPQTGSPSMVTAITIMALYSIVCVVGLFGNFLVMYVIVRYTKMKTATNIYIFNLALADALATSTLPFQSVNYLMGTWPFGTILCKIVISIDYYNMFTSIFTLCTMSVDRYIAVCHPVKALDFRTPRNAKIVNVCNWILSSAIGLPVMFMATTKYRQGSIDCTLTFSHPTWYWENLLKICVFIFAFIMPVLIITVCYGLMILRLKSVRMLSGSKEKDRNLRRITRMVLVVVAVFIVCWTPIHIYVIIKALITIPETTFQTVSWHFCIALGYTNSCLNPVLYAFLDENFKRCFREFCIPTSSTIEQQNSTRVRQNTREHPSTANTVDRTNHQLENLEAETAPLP
Mu-type opioid receptor (Cavia porcellus, UniProt P97266), sequence (P97266 whole entry): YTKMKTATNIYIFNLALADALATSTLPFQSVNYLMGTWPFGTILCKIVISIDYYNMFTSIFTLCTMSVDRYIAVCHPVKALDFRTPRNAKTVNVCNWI
Delta-type opioid receptor (Rattus norvegicus, UniProt P33533), sequence (P33533 whole entry): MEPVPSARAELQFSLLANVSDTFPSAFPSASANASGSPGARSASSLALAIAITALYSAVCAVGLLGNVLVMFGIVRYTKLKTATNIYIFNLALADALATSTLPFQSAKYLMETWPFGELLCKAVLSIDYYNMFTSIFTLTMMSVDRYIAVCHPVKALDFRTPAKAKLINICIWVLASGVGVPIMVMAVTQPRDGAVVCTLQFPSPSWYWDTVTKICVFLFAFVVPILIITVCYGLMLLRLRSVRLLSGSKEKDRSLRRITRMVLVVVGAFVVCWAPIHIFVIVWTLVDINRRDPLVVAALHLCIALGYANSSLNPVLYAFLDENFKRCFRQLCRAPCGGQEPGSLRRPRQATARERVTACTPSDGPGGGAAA
Opioid receptors; mu & delta (Homo sapiens), sequence (P35372 whole entry, looked up): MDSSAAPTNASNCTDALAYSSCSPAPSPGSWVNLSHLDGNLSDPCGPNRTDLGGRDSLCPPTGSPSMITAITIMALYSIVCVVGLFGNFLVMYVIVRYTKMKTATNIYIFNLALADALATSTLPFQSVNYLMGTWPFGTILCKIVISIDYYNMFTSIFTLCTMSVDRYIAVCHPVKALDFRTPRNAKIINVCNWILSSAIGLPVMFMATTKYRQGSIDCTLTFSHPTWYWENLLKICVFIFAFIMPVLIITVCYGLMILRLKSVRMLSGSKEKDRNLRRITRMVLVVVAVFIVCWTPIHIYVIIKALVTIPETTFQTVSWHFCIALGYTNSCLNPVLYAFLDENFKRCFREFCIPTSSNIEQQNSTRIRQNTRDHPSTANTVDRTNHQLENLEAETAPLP
Opioid receptors; mu & delta (Homo sapiens), sequence (P41143 whole entry, looked up): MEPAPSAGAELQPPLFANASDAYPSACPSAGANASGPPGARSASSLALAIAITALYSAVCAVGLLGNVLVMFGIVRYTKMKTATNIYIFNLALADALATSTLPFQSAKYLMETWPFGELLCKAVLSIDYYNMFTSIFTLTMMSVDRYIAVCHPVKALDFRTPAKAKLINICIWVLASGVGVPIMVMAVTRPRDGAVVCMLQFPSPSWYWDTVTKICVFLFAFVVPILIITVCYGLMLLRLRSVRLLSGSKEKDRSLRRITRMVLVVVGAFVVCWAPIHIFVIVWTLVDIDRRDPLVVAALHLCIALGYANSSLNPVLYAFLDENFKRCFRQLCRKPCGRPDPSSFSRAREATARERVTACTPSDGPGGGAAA

Row | Compound | Ki [1] | Ki [2] | IC50 [3] | IC50 [4] | IC50 ratio [5] | Selectivity ratio [6]
1 | CC(C)[C@H](NC(=O)[C@H](CC(=O)O)NC(=O)C(C)(C)NC(=O)[C@@H](C)NC(=O)[C@@H](N)Cc1ccc(O)cc1)C(=O)N[C@H](C(=O)NCC(N)=O)C(C)C | 0.8 nM | 4540 nM | 57.3 nM | > 10 nM | > 175 | 5680
2 | CC(C)[C@H](NC(=O)[C@@H](NC(=O)C(C)(C)NC(=O)[C@H](Cc1ccccc1)NC(=O)[C@@H](C)NC(=O)[C@@H](N)Cc1ccc(O)cc1)C(C)C)C(=O)NCC(=O)O | 0.11 nM | 4.48 nM |  |  |  | 
3 | CC(C)[C@H](NC(=O)[C@H](CC(=O)O)NC(=O)C(C)(C)NC(=O)[C@@H](N)Cc1ccc(O)cc1)C(=O)N[C@H](C(=O)NCC(N)=O)C(C)C (H-Y[Aib]DVVG-NH2) | 2630 nM | 441000 nM |  |  |  | 
4 | CC(NC(=O)[C@@H](N)Cc1ccc(O)cc1)C(=O)N[C@@H](Cc1ccccc1)C(=O)N[C@@H](CC(=O)O)C(=O)N[C@H](C(=O)N[C@H](C(=O)NCC(N)=O)C(C)C)C(C)C (single isomer, unassigned) [DELTORPHIN C] |  |  |  | 420 nM |  | 
5 | CC(C)[C@H](NC(=O)[C@H](CC(=O)O)NC(=O)[C@@H](C)NC(=O)[C@@H](C)NC(=O)[C@@H](N)Cc1ccc(O)cc1)C(=O)N[C@H](C(=O)NCC(N)=O)C(C)C | 5.72 nM | 13600 nM |  |  |  | 
6 | CC(C)[C@H](NC(=O)[C@H](CC(=O)O)NC(=O)[C@H](Cc1ccccc1)NC(=O)C(C)(C)NC(=O)[C@@H](N)Cc1ccc(O)cc1)C(=O)N[C@H](C(=O)NCC(N)=O)C(C)C (H-Y[Aib]FDVVG-NH2) | 0.12 nM | 1020 nM | 1.44 nM | > 10 nM | > 7000 | 
7 | CC(C)[C@H](NC(=O)[C@@H](NC(=O)C(C)(C)NC(=O)[C@H](Cc1ccccc1)NC(=O)[C@@H](C)NC(=O)[C@@H](N)Cc1ccc(O)cc1)C(C)C)C(=O)NCC(N)=O | 0.2 nM | 0.43 nM | 0.36 nM | 4.5 nM | 13 | 
8 | CC(C)[C@H](NC(=O)[C@@H](NC(=O)[C@@H](CC(=O)O)NC(=O)C(C)(C)NC(=O)C(C)(C)NC(=O)[C@@H](N)Cc1ccc(O)cc1)C(C)C)C(=O)NCC(N)=O |  |  |  |  | > 21 | 
9 | CC(C)[C@H](NC(=O)[C@H](CC(=O)O)NC(=O)C(C)(C)NC(=O)C(C)(C)NC(=O)[C@@H](N)Cc1ccc(O)cc1)C(=O)N[C@H](C(=O)NCC(N)=O)C(C)C | 3.62 nM | 15200 nM | 70 nM | > 10 nM |  | 
